# Assay outcomes from PubChem.
# H9c2 TAG inh: reduces triacylglycerol accumulation in H9c2 cells; Nile Red lipid (TAG) fluorescence; cells loaded with 200 µM oleic acid; actives 0.66% (n = 230,000); inhibition, % at 12.5 µM;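 active means pattern-corrected inhibition of lipid staining of at least 50% with the nuclear-stain viability signal not falling by more than 50%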;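 further: 0% = DMSO wells and 100% = triacsin C control wells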
# Bfl-1 A1 inh: inhibitors of the anti-apoptotic protein A1, read as caspase activation. caspase activation, % (concentration not given with the values). MEF A1-2A-BIM cells, Caspase-Glo 3/7 luminescence, 3 h; percent of clofoctol response, vehicle zero. AID 2462. actives 0.066% (n = 330,000);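 active means over half of replicate activation scores above 10%, or exactly half above 10 with the replicate mean above 10; inconclusive means replicate mean below 10 yet half the replicates above 10; inactive means over half of replicates below 10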
# SR-BI DiI inh: inhibitors of mouse SR-BI mediated HDL lipid uptake; AID 488896; actives 0.96% (n = 320,000); Q61009; inhibition, % at 12.5 µM; ldlA[mSR-BI] CHO cells, DiI-HDL uptake fluorescence, 3 h;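 active means mean replicate inhibition of at least 70% and a set share of replicates each scoring 70 or more; inconclusive means meets just one of the two criteria; inactive means fails both criteria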;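 further: 0% = median of neutral control wells and 100% = median of positive control wells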
# Target sequence (Q61009 whole entry, looked up): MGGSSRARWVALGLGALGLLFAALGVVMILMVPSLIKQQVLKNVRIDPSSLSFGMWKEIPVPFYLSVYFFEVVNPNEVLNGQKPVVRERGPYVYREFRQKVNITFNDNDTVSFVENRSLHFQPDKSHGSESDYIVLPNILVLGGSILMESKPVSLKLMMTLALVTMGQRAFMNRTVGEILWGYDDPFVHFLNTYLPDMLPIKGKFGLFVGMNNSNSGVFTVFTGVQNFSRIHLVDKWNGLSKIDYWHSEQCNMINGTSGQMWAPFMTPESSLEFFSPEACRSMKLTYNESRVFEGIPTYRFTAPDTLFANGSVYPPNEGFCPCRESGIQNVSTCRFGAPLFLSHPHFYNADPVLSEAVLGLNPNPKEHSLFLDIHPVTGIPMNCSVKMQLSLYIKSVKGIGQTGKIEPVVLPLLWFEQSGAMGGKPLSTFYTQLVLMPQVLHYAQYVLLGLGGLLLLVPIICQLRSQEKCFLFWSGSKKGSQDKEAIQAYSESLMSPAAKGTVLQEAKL
# SR-BI DiI-HDL act: activators of SR-BI mediated HDL lipid uptake. CHO ldlA[mSR-BI] cells, DiI-HDL uptake fluorescence, 3 h; 100 = double the neutral-control signal. activation, % at 12.5 µM. actives 0.096% (n = 320,000). AID 504775;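 active means mean replicate activation of at least 60% and every replicate at or above 60%; inconclusive means mean or all-replicate condition met, but not both; inactive means mean below 60% and not all replicates reaching 60%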;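 further: 0% = median plate neutral-control signal and 100% = twice that signal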
#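 Material: SR-BI-overexpressing, LDLR-lacking CHO cells; schedule: compound exposure 3 h, 37 °C; reagent: DiI-labelled HDL at 10 µg/mL final; technique: bottom-read fluorescence, 550/595 nm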
# Vif inh: inhibitors of HIV Vif; HEK293T cells, Vif self-association by quenched fluorescence, imaging, 24 h; inhibition, % at 7.49 µM; actives 0.35% (n = 340,000); AID 602346; in the data active means inhibition above about 50%, passing the limit was not always enough; inconclusive means no clear call, values can overlap the other calls; inactive means below about 31%
# Numbers without * were called inactive; ? = inconclusive; . = not tested or not shown. A selection: hits, their analogues and other compounds. The true share with any hit is near 1.6%.
SMILES,H9c2 TAG inh,Bfl-1 A1 inh,SR-BI DiI inh,SR-BI DiI-HDL act,Vif inh
CCn1c(=NC(=O)C2COc3ccccc3O2)sc2c(OC)ccc(OC)c21 (configuration not stated),-6,-1,10,-10,71*
CCOc1cc(N2CCOCC2)c(OCC)cc1NC(=O)c1ccc2ccccc2n1,12,1,95*,-95,-8
CCOc1ccc(OCC(=O)Nc2cc3c(cc2C(=O)O)OCCCO3)cc1,.,0,2,-2,14
COc1cccc(-c2nc3ccccc3s2)c1O,21,-7,13,-13,-1
COc1cccc(NC(=O)c2ccc3c(c2)N(C)CCS3)c1,-10,-8,91*,-91,-6
NC(=O)[C@H]1CC2(CC(c3cccc(NC(=O)COc4ccc(Cl)cc4)c3)=NO2)CN1C(=O)c1ccc(Cl)cc1 (some centres not stated),-2,0,66,-66,-7
Cc1ccc(OCCN2C(=O)CSC2=O)cc1,-20,-1,-7,7,-13
COc1cccc(/C=C/C(=O)NNC(=O)c2ccccc2)c1OC,-5,.,-7,7,-5
c1ccc(CCNc2ccc3c(c2)Cc2ccccc2-3)nc1,-16,.,-3,3,-2
COc1ccc(NC(=O)Cn2nnc(C(=O)Nc3ccccc3C)c2N)cc1,.,0,-17,17,53*
CCOC(=O)c1ccc(-c2ccc(/C=N/NC(=O)c3cncc(Br)c3)o2)cc1,-5,-1,.,.,58*
CCc1ccc(C(=O)Nc2cc(C)ccc2F)s1,-9,-5,2,-2,14
O=C(O)/C=C/c1ccc([N+](=O)[O-])o1,7,0,-25,25,2
COC(=O)c1cc2c(ccn2-c2ccc(F)cc2)n1CC(=O)N1CCN(C(=O)c2ccco2)CC1,23,0,?,-71,-15
Cc1nn(CCCC(=O)NCCc2ccccc2)c(=O)c2nccn12,10,1,-27,27,0
CC(=O)c1cccc(NC(=S)NC(=O)C(C)C)c1,.,0,10,-10,87*
COc1ccc(C)cc1NC(=O)Nc1cccc(C(=O)O)c1,0,0,-11,11,1
CNC(=S)NC1(C)CCS(=O)(=O)C1 (configuration not stated),15,3,1,-1,-7
O=C1C=CC(=O)c2c(O)c(N3CCN(CCOCCO)CC3)c(Br)c(O)c21,101*,.,5,-5,72*
Cc1ccccc1Nc1nc(N)nc(CCl)n1,14,1,-20,20,104*
COc1ccc(C(=O)/C=C/Nc2cccc(C)n2)cc1OC,.,-4,41,-41,60*
COc1nc(NCCc2ccc(OC)c(OC)c2)nc(OC)n1,4,-1,.,.,-1
COc1ccc(COc2cc(-c3cccc(OC)c3)nc3ccc(NC(=O)c4ccc(OC)cc4)cc23)cc1,57*,0,73*,-73,2
COCC(=O)Nc1sc2c(c1C(=O)OC)CCCC2,17,0,4,-4,0
Cc1c(Cc2ccccc2)sc(NC(=O)c2ccco2)c1C(N)=O,.,-1,5,-5,-6
SMILES,H9c2 TAG inh,Bfl-1 A1 inh,SR-BI DiI inh,SR-BI DiI-HDL act,Vif inh
COc1ccc(NC(=O)c2ccc(NC(=O)c3ccco3)cc2)c(OC)c1,.,0,82*,-82,0
COc1ccc(/C=C2/CCC(CN3CCOCC3)C2=O)cc1 (configuration not stated),73*,.,15,-15,-6
NS(=O)(=O)c1ccc(NC(=O)CCC(=O)N2CCOCC2)cc1,.,0,-20,20,58*
Cc1ccc2nc(NC(=O)c3ccccn3)sc2c1,25,-9,0,0,-7
CC1CCC(NC(=O)COC(=O)CCC(=O)c2ccc(Cl)s2)CC1 (configuration not stated),25,0,-11,11,23
O=[N+]([O-])c1ccc(/C=N/N=C/c2ccc([N+](=O)[O-])o2)o1,107,.,15,-15,53*
O=[N+]([O-])c1cccc(C2(O)COc3ccccc3O2)c1 (configuration not stated),.,0,7,-7,-12
CCn1c(O)c(/C=N/NC(=O)c2ccncc2)c(=O)n(CC)c1=S,8,.,74*,-74,22
